B1: tRNA (parent)
chain: GUUCCGUUGGCGUAAUGGUAACGCGUCUCCCUCCUAAGGAGAAGACUGCGGGUUCGAGUCCCGUACGGAACG

Variants at the floor of the assay were thinned out.

In the data set the parent is B1. Put plainly: yeast fitness relative to wild type (ratio to wild type); higher = fitter; tRNA-Arg(CCU), competitive growth, 37 C, YPD. The essentials:
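Gene amplicons from the start population and from each of six end populations were read by 100-nucleotide paired-end sequencing. Those end populations came from pooled Saccharomyces cerevisiae strains carrying tRNA-Arg(CCU) gene variants at the native locus, competed in YPD at 37°C for 24 hours. Fitness relative to wild type was worked out from changes in genotype frequencies. Genotypes needed ≥ 100 starting reads, and estimates < 0.5 were set to 0.5.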
GUUCCGUUGGCGUAAAGGUAACGCGUCUCCCUCCUAAGGAGAAGACUGCGGGUUCGAGUCCCGUGCGGAACG [U16A A65G]: the yeast fitness was determined as 0.933. For GUUCCGUUGGCGUAAAGGUUACGGGUCUCCAUGCUAAGGAGAAGACUGCGGGUUCGAGUCACGUACCGAACG [U16A A20U C24G C31A C33G C61A G67C], the yeast fitness is at most 0.5. Consider GUUCCGUUGGCGUAAAGGUAGCGCGUGUCCCUCCUAAGGAGAAGAUUGCGGGUUCGAGUCCCGUACGGAACG [U16A A21G C27G C46U], for which the yeast fitness amounted to 0.566. As for GUUCCGUUGGCGUAAAGGUAACGCGUCUCCCUCCUAGGGAGAAGACUGCGGGUUCGAGUCCCGUACGGAACG [U16A A37G], the yeast fitness was 0.79.

As for GUUCCGUUGGCGUAAAGGUAACGCGUCUCCCUCCUAUGGAGAAGACUGCGGGUUCGAGUCCCGUACGGAACG [U16A A37U], the yeast fitness came to 0.739. With GUUCCGUUGGCGUAAAGGUAACGCGUCUCCCUCCUUAGGAGAAGAAUGCGGGUUCGAGUCCCGUACGGAACG [U16A A36U C46A], the yeast fitness is at most 0.5. Then GUUCCGUUGGCGUAAAGGUAUCCCGUCUCCCUCCUAAGGAGAAGACCGCGGGUUCGAGUCCCGUACGGAACG [U16A A21U G23C U47C], with at most 0.5; and GUUCCGUUGGCGUAAAGGUAACGCGUCUCCCUCCUAAGGAGAAGACUGCGGGUUCGUGUCCCGUAUGGAACG [U16A A57U C66U], with 0.528; and GUUCCGUUGGCGUAAAGGUAAGGCGUCUCCCUCCUAAGGAGAAGACUGCGGGUUCGAGUCUCGUGCGGAACG [U16A C22G C61U A65G], with at most 0.5.

For the variant GUUCCGUUGGCGUAAAGGUAACGCGUCUCCCUCCUAAGGAGAAGACUGCGGGUUCGAGUCCCGUACGGACCG [U16A A70C], the yeast fitness turned out to be 0.897. As for GUUCCGUUGGCGUAAAGGUAACGCGUCUCCCUCCUAAGGAGAAGACUGCGGGUUCGAGUCCCGUACGGAUCG [U16A A70U], the yeast fitness was 1.03.

As to GUUCCGUUGGCGUAAAGGUAACGCGUCUCCCUCCUAGGGAGAAAACUGCGGGUUCGAGUCCCGUACGGUACG [U16A A37G G44A A69U], the yeast fitness was at most 0.5. As to GUUCCGUUGGCGUAAAGGUAUCGAGUCUCCCUCCUAAGGAGAAGACUGCGGAUUCGAGUCCCGUACGGAACG [U16A A21U C24A G52A], the yeast fitness is at most 0.5. Next, GUUCCGUUGGCGUAAAGGUAGCGCGUGUCCCUCCUAAGGAGAAGACUGCGGGUUCGAGUCCCGUACGCAACG [U16A A21G C27G G68C]: at most 0.5. Consider GUUCCGUUGGCGUAAAGGUAACGCGUCUCCCUCCUAAGGAGAUGACUGCGGGUUCGAGUCCGGUAAGGCACG [U16A A43U C62G C66A A69C], for which the yeast fitness is at most 0.5. Next, GUUCCGUUGGCGUAAAGGUUACGGGUCUCCCUGCUAAGGAGAAGACUGCGGGUUCGAGUCACGUACGGAACG [U16A A20U C24G C33G C61A]: at most 0.5; GUUCCGUUGGCGUAAAGGUAUCGCGUCUCCCUCCUAAGGAGUAGACUGCGGGUUCGAGUCCCGUACGGAACG [U16A A21U A42U]: 0.591; GUUCCGUUGGCGUAAAGGUAACGCGUCUCCCUCCUAAGGAGAAGACUGCGGGUUCGUGUCCCGUACGGUACG [U16A A57U A69U]: 0.526.

Consider GUUCCGUUGGCGUAAAGGUAGCGCGUCUCCCUCAUAAGGAGAAGACUGGGGGUUCGAGUCCUGUACGGAACG [U16A A21G C34A C49G C62U], for which the yeast fitness is at most 0.5. Next, GUUCCGUUGGCGUAAAGGUGACGCGUCUCCCUCUUAAGGAGAAGACUGCGGGUUCCAGUCCCGUACGGAACG [U16A A20G C34U G56C]: 0.509; GUUCCGUUGGCGUAAAGGUAACGCGUCUCCCUCCUAAGGAGAAGACUGCGGGUUCGAGUCCCGUACGGCACG [U16A A69C]: 0.969. With GUUCCGUUGGCGUAAAGGUAACGCGUCUCCCUCCUAAGGAGAAGACUGCGGGUUCGAGUCCCGUACGGGACG [U16A A69G], the yeast fitness is 0.853. On to GUUCCGUUGGCGUAAAGGUAACGCGUCUCCCUCCUUAGGAGAAGACUGCGGGUUCGAGUCCCGUACGGAACG [U16A A36U], for which the yeast fitness is 0.552.

Take GUUCCGUUGGCGUAAAGGUAACGCGUCUCCCUCCUAAGGGGAAGACUGCGGGUUCGAGUCCCGUACGGAACG [U16A A40G]: the yeast fitness came to 0.913. With GUUCCGUUGGCGUAAAGGUAAUGCGUCUCCCUCCUAAGGAGAAGACUGCGGGUUCGAGUCCCGUACGGAACG [U16A C22U], the yeast fitness stood at 0.773. For the variant GUUCCGUUGGCGUAAAGGUAAGGCGUCUCCCUCCUAAGGAGAAGACUGCGGGUUCGAGUCCCGUACGGAACG [U16A C22G], the yeast fitness worked out at 0.989. Next, GUUCCGUUGGCGUAAAGGUAAAGCGUCUCCCUCCUAAGGAGAAGACUGCGGGUUCGAGUCCCGUACGGAACG [U16A C22A]: 0.941; GUUCCGUUGGCGUAAAGGUAACGCGUCUCCCUCCUAUGGAGAAGACUGCGGGUUCAAGUCCAGUACGGGACG [U16A A37U G56A C62A A69G]: at most 0.5; GUUCCGUUGGCGUAAAGGUAAUGCGUCUCCCUCCUAAGGAGAAGACUACGGGUUCGAGUCCCGUACGGAACG [U16A C22U G48A]: 0.631. Regarding GUUCCGUUGGCGUAAAGGUAACGCGUCUCCCUCCUAAGGAGACGACUGCGGGUUCGAGUCCCGUACGGAACG [U16A A43C], the yeast fitness amounted to 0.906. Take GUUCCGUUGGCGUAAAGGUAACGCGUCUCCCUCCUACGGAGAAGACUGCGGGUUUGAGUCCCGUACGGAACG [U16A A37C C55U]: the yeast fitness was at most 0.5. Turning to GUUCCGUUGGCGUAAAGGUGACGCGUCUGUCUCCUAAGGUGAAGACUGCGGGUUCGAGUCCCGUACGGAGCG [U16A A20G C29G C30U A40U A70G], the yeast fitness is at most 0.5. GUUCCGUUGGCGUAAAGGUUACGCGUCUCCCUCCCAAGCAGCAGACUACGGGUUCGAGUCCCGUACGGAACG [U16A A20U U35C G39C A42C G48A]: the yeast fitness is at most 0.5. With GUUCCGUUGGCGUAAAGGUAGCGCGUCUCCCUCUUAAGGAGAAGACUGCGGGUUCGAGUCCCGUACGGAACG [U16A A21G C34U], the yeast fitness is at most 0.5. As to GUUCCGUUGGCGUAAAGGUAACGCGUCUCCCUCCUAAGGAGCAGACUGCGGGUUCGAGUCCCGUACGGAACG [U16A A42C], the yeast fitness came out at 0.854. GUUCCGUUGGCGUAAAGGUAACGCGUCUCCCUCCUAGGGAGAAGACUGCGGGUUCGAGUCCUGUACGGAACG [U16A A37G C62U]: the yeast fitness is 0.543.

As for GUUCCGUUGGCGUAAAGGUGACGCGUUUCCCUCCUAAGGACAAGACUGCGGGUUUGAGUCCCGUACGGUACG [U16A A20G C27U G41C C55U A69U], the yeast fitness was at most 0.5. With GUUCCGUUGGCGUAAAGGUACCGCGUCUCCCUCCUAAGGAGAAGUCUGCGGGUUCGAGUUCCGUACCGAACG [U16A A21C A45U C60U G67C], the yeast fitness was at most 0.5.
